Data published in ChEMBL document CHEMBL1649357, “Protective effects of baicalin against ischemia/reperfusion injury in rat liver” (2010).
The source made the active and inactive calls. The calls are words filed in the database; no cut-off is given here.

Experiments:
Rattus norvegicus [1] = assay: Hepatoprotective activity in Sprague-Dawley rat sham operated model assessed as decrease of serum ALT level at 200 mg/kg, ip administered 24 hrs and 1 hr before ischemia; format: functional; conditions: route intraperitoneal
Method in brief: (§1)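 Serum ALT was read spectrophotometrically with a kit at 5 h reperfusion, in U·L-1, mean ± SEM, n = 8-10.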

Rattus norvegicus [2] = assay: Hepatoprotective activity in Sprague-Dawley rat ischemia-reperfusion model assessed as decrease of mitochondrial swelling in liver tissue at 200 mg/kg, ip administered 24 hrs and 1 hr before ischemia relative to control; format: functional, organism-based; set-up: dose 200 mg/kg
Method in brief: (§2)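 Mitochondria were isolated by differential centrifugation in sucrose/Tris/EDTA, pH 7.2. Mitochondria (4 mg) were suspended in phosphate buffer pH 7.2 with 250 mM sucrose, 5 mM KH2PO4 and 1 µM rotenone at 25 °C. Initial swelling rate was taken as A520 change per min per mg protein.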

Rattus norvegicus [3] = assay: Antiinflammatory activity in Sprague-Dawley rat sham operated model assessed as decrease of serum IL-6 level at 200 mg/kg, ip administered 24 hrs and 1 hr before ischemia by ELISA relative to control; format: functional; conditions: route intraperitoneal
Rattus norvegicus [4] = assay: Antiinflammatory activity in Sprague-Dawley rat ischemia-reperfusion model assessed as increase in HO-1 protein expression in liver tissue at 200 mg/kg, ip administered 24 hrs and 1 hr before ischemia by Western blot analysis
Rattus norvegicus [5] = assay: Hepatoprotective activity in Sprague-Dawley rat ischemia-reperfusion model assessed as decrease of caspase 8 activity in liver tissue at 200 mg/kg, ip administered 24 hrs and 1 hr before ischemia […] relative to control; format: functional, organism-based; set-up: dose 200 mg/kg
Method in brief: (§3)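 Liver (1 g) was homogenized in Tris/MgCl2/EGTA buffer and spun at 600g, then 40000g. 30 µg cytosolic protein was preincubated 15 min at room temperature in HEPES/EDTA/NaCl/Triton/10 mM DTT. Fluorogenic substrate was then added at 200 µM and incubated at 37 °C. Fluorescence (ex 400/em 490 nm) was read at 120 min and expressed as % of vehicle I/R.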

Rattus norvegicus [6] = assay: Hepatoprotective activity in Sprague-Dawley rat sham operated model assessed as decrease of glutathione level per gram of liver at 200 mg/kg, ip administered 24 hrs and 1 hr before ischemia relative to control; format: functional; conditions: route intraperitoneal
Method in brief: (§4)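 Liver homogenate was precipitated with 1% picric acid. Total glutathione was measured by the glutathione reductase/DTNB/NADPH method at 412 nm, and GSSG the same way with 2-vinylpyridine. GSH is the difference, in µmol·g liver-1.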

Rattus norvegicus [7] = assay: Antiinflammatory activity in Sprague-Dawley rat sham operated model assessed as decrease of serum TNFalpha level at 200 mg/kg, ip administered 24 hrs and 1 hr before ischemia by ELISA relative to control; format: functional; conditions: route intraperitoneal
Rattus norvegicus [8] = assay: Antiinflammatory activity in Sprague-Dawley rat ischemia-reperfusion model assessed as inhibition of nuclear localization of NF-kappaB/p65 subunit in liver tissue at 200 mg/kg, ip administered 24 hrs and 1 hr before ischemia by Western blot analysis; format: functional, organism-based; set-up: dose 200 mg/kg
Method in brief: (§5)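 Liver homogenates were blotted, and nuclear and cytosolic fractions were isolated with NE-PER reagents. 20 µg protein per lane was run on 10% gels and transferred to nitrocellulose, with 5% milk block for 60 min. Polyclonal antibodies detected iNOS, COX-2, HO-1, NF-κB/p65, IκB-α and lamin B1, with β-actin as control, read by ECL.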

Rattus norvegicus [9] = assay: Antiinflammatory activity in Sprague-Dawley rat ischemia-reperfusion model assessed as decrease of IL-6 mRNA expression in liver tissue at 200 mg/kg, ip administered 24 hrs and 1 hr before ischemia by RT-PCR analysis; format: functional, organism-based; set-up: dose 200 mg/kg
Rattus norvegicus [10] = assay: Antiinflammatory activity in Sprague-Dawley rat ischemia-reperfusion model assessed as inhibition of COX2 mRNA expression in liver tissue at 200 mg/kg, ip administered 24 hrs and 1 hr before ischemia by RT-PCR analysis; format: functional, organism-based; set-up: dose 200 mg/kg
Rattus norvegicus [11] = assay: Antiinflammatory activity in Sprague-Dawley rat ischemia-reperfusion model assessed as inhibition of iNOS protein expression in liver tissue at 200 mg/kg, ip administered 24 hrs and 1 hr before ischemia by Western blot analysis; format: functional, organism-based; set-up: dose 200 mg/kg; method in brief: as §5
Rattus norvegicus [12] = assay: Hepatoprotective activity in Sprague-Dawley rat ischemia-reperfusion model assessed as decrease of serum ALT level at 200 mg/kg, ip administered 24 hrs and 1 hr before ischemia; format: functional; conditions: route intraperitoneal; method in brief: as §1
Rattus norvegicus [13] = assay: Hepatoprotective activity in Sprague-Dawley rat ischemia-reperfusion model assessed as decrease of malondialdehyde level per gram of protein at 200 mg/kg, ip administered 24 hrs and 1 hr before ischemia relative to control; format: functional; conditions: route intraperitoneal
Rattus norvegicus [14] = assay: Antiinflammatory activity in Sprague-Dawley rat ischemia-reperfusion model assessed as decrease of TNFalpha mRNA expression in liver tissue at 200 mg/kg, ip administered 24 hrs and 1 hr before ischemia by RT-PCR analysis; format: functional, organism-based; set-up: dose 200 mg/kg
Rattus norvegicus [15] = assay: Hepatoprotective activity in Sprague-Dawley rat sham operated model assessed as decrease of malondialdehyde level per gram of protein at 200 mg/kg, ip administered 24 hrs and 1 hr before ischemia relative to control; format: functional; conditions: route intraperitoneal
Rattus norvegicus [16] = assay: Hepatoprotective activity in Sprague-Dawley rat ischemia-reperfusion model assessed as decrease of glutathione level per gram of liver at 200 mg/kg, ip administered 24 hrs and 1 hr before ischemia relative to control; format: functional; conditions: route intraperitoneal; method in brief: as §4
Rattus norvegicus [17] = assay: Hepatoprotective activity in Sprague-Dawley rat sham operated model assessed as decrease of mitochondrial swelling in liver tissue at 200 mg/kg, ip administered 24 hrs and 1 hr before ischemia relative to control; format: functional, organism-based; set-up: dose 200 mg/kg; method in brief: as §2
Rattus norvegicus [18] = assay: Hepatoprotective activity in Sprague-Dawley rat ischemia-reperfusion model assessed as decrease of caspase 3 activity in liver tissue at 200 mg/kg, ip administered 24 hrs and 1 hr before ischemia […] relative to control; format: functional, organism-based; set-up: dose 200 mg/kg; method in brief: as §3
Rattus norvegicus [19] = assay: Hepatoprotective activity in Sprague-Dawley rat sham operated model assessed as decrease of caspase 8 activity in liver tissue at 200 mg/kg, ip administered 24 hrs and 1 hr before ischemia by relative to control
Rattus norvegicus [20] = assay: Hepatoprotective activity in Sprague-Dawley rat ischemia-reperfusion model assessed as decrease of TRADD protein expression in liver tissue at 200 mg/kg, ip administered 24 hrs and 1 hr before ischemia by Western blot analysis; format: functional, organism-based; set-up: dose 200 mg/kg
Rattus norvegicus [21] = assay: Antiinflammatory activity in Sprague-Dawley rat ischemia-reperfusion model assessed as decrease of serum TNFalpha level at 200 mg/kg, ip administered 24 hrs and 1 hr before ischemia by ELISA relative to control; format: functional; conditions: route intraperitoneal
Rattus norvegicus [22] = assay: Antiinflammatory activity in Sprague-Dawley rat ischemia-reperfusion model assessed as inhibition of COX2 protein expression in liver tissue at 200 mg/kg, ip administered 24 hrs and 1 hr before ischemia by Western blot analysis; format: functional, organism-based; set-up: dose 200 mg/kg; method in brief: as §5
Rattus norvegicus [23] = assay: Antiinflammatory activity in Sprague-Dawley rat ischemia-reperfusion model assessed as inhibition of degradation of IkappaB-alpha in liver tissue at 200 mg/kg, ip administered 24 hrs and 1 hr before ischemia by Western blot analysis; format: functional, organism-based; set-up: dose 200 mg/kg; method in brief: as §5
Rattus norvegicus [24] = assay: Antiinflammatory activity in Sprague-Dawley rat ischemia-reperfusion model assessed as decrease of serum IL-6 level at 200 mg/kg, ip administered 24 hrs and 1 hr before ischemia by ELISA relative to control; format: functional; conditions: route intraperitoneal
Rattus norvegicus [25] = assay: Antiinflammatory activity in Sprague-Dawley rat ischemia-reperfusion model assessed as inhibition of iNOS mRNA expression in liver tissue at 200 mg/kg, ip administered 24 hrs and 1 hr before ischemia by RT-PCR analysis; format: functional, organism-based; set-up: dose 200 mg/kg
Rattus norvegicus [26] = assay: Hepatoprotective activity in Sprague-Dawley rat sham operated model assessed as decrease of caspase 3 activity in liver tissue at 200 mg/kg, ip administered 24 hrs and 1 hr before ischemia by fluorogenic peptide substrate assay relative to control
Rattus norvegicus [27] = assay: Hepatoprotective activity in Sprague-Dawley rat ischemia-reperfusion model assessed as protection against apoptosis in liver tissue at 200 mg/kg, ip administered 24 hrs and 1 hr before ischemia by TUNEL assay; format: functional, organism-based; set-up: dose 200 mg/kg
Method in brief: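 TUNEL kit staining was done on liver sections. TUNEL-positive cells were counted in randomly chosen 400× fields per section.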

Rattus norvegicus [28] = assay: Hepatoprotective activity in Sprague-Dawley rat sham operated model assessed as protection against histopathologic damage at 200 mg/kg, ip administered 24 hrs and 1 hr before ischemia by TUNEL staining; format: functional; conditions: route intraperitoneal, in the assay text read “by hematoxylin and eosin staining” for “by TUNEL staining”
Method in brief: (§6)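 Left-lobe tissue was fixed in formalin and paraffin sections (5 µm) were stained with H&E. Injury was scored at 200× by point counting on an ordinal severity scale (grade 0 = minimal or none).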

Rattus norvegicus [29] = assay: Hepatoprotective activity in Sprague-Dawley rat ischemia-reperfusion model assessed as protection against histopathologic damage at 200 mg/kg, ip administered 24 hrs and 1 hr before ischemia by TUNEL staining; format: functional; conditions: route intraperitoneal, in the assay text read “by hematoxylin and eosin staining” for “by TUNEL staining”; method in brief: as §6
Rattus norvegicus [30] = assay: Antiinflammatory activity in Sprague-Dawley rat ischemia-reperfusion model assessed as inhibition of HO-1 mRNA expression in liver tissue at 200 mg/kg, ip administered 24 hrs and 1 hr before ischemia by RT-PCR analysis; format: functional, organism-based; set-up: dose 200 mg/kg

With `O=C(O)[C@H]1O[C@@H](Oc2cc3oc(-c4ccccc4)cc(=O)c3c(O)c2O)[C@H](O)[C@@H](O)[C@@H]1O` [BAICALIN] the Activity (Rattus norvegicus [1]) was 42.5 U/L, the Activity (Rattus norvegicus [2]) was “Active” and the Activity (Rattus norvegicus [3]) was 37.6 pg/mL. The increase (Rattus norvegicus [4]) was “Active”, the Activity (Rattus norvegicus [5]) was “Active” and the Activity (Rattus norvegicus [6]) was 5.5 µmol. For the same compound, the Activity (Rattus norvegicus [7]) was 17.8 pg/mL, the inhibition (Rattus norvegicus [8]) was “Active” and the Activity (Rattus norvegicus [9]) was “Active”. The inhibition (Rattus norvegicus [10]) was “Active”, the inhibition (Rattus norvegicus [11]) was “Active” and the Activity (Rattus norvegicus [12]) was 2658.1 U/L. The Activity (Rattus norvegicus [13]) was 0.31 nmol, the Activity (Rattus norvegicus [14]) was “inactive” and the Activity (Rattus norvegicus [15]) was 0.35 nmol. For the same compound, the Activity (Rattus norvegicus [16]) was 4.98 µmol, the Activity (Rattus norvegicus [17]) was “Active” and the Activity (Rattus norvegicus [18]) was “Active”. For the same compound, the Activity (Rattus norvegicus [19]) was “Active”, the Activity (Rattus norvegicus [20]) was “Active” and the Activity (Rattus norvegicus [21]) was 64.8 pg/mL. The inhibition (Rattus norvegicus [22]) was “Active”, the inhibition (Rattus norvegicus [23]) was “Active” and the Activity (Rattus norvegicus [24]) was 77.4 pg/mL. The inhibition (Rattus norvegicus [25]) was “inactive”, the Activity (Rattus norvegicus [26]) was “Active” and the Activity (Rattus norvegicus [27]) was “Active”. The Activity (Rattus norvegicus [28]) was 0.45, the Activity (Rattus norvegicus [29]) was 1.6 and the inhibition (Rattus norvegicus [30]) was “Active”.
